Source: ChEMBL document CHEMBL3286295, “Discovery of HDAC inhibitors with potent activity against multiple malaria parasite life cycle stages” (Eur J Med Chem, 2014)
Active and inactive are the calls of the source. No cut-off for these calls is given here.

Legend:
[1] = tested on: Plasmodium falciparum; test: Antimalarial activity against late stage gametocyte stage of Plasmodium falciparum NF54 after 72 hrs; format: functional, organism-based; conditions: NF54, 72 h
Summary of the method: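 Stage IV gametocytes of NF54-pfs16-GFP, magnetically isolated day 8 post induction, 33,000 per well. Incubated 72 h with compound under 5% CO2/5% O2/80% N2, then overnight with Mitotracker Red CM-H2XRos (0.07 ug/ml). IC50 by sigmoidal variable-slope fit, mean ±SD, two experiments in duplicate.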

[2] = tested on: Plasmodium falciparum; test: Inhibition of histone deacetylase in Plasmodium falciparum nuclear lysates at 1 uM by fluorescence assay
Summary of the method: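 Nuclear protein lysates prepared from trophozoite-stage P. falciparum with a nuclear extraction kit, tested at 1 μM compound in a fluorometric HDAC assay kit. Percent inhibition vs controls, mean (±SD) of two independent assays, each in duplicate.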

[3] = tested on: Plasmodium falciparum 3D7; test: Inhibition of HDAC in Plasmodium falciparum 3D7 trophozoites assessed as histone H3 hyperacetylation level at 500 nM after 3 hrs by Western blotting analysis relative to control
Summary of the method: (§1)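 Synchronous trophozoite-stage 3D7 parasites incubated 3 h with 500 nM compound or 0.05% DMSO vehicle. Vehicle samples taken at 0 and 3 h. Saponin lysis and PBS washing, then 15% SDS-PAGE and immunoblotting. Anti-RAP2 monoclonal used as loading control; infrared fluorescent secondary detection.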

[4] = Selectivity index, ratio of IC50 for human HepG2 cells to IC50 for asexual blood stage of Plasmodium falciparum 3D7
[5] = tested on: Plasmodium falciparum; test: Antimalarial activity against asexual blood stage of Plasmodium falciparum 3D7 infected in human serum assessed as [3H]hypoxanthine incorporation incubated for 48 hrs prior to 3H]hypoxanthine addition measured after 24 hrs by liquid scintillation counting analysis; format: functional, organism-based; conditions: 3D7, Serum
Summary of the method: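 Synchronous ring-stage parasites (0.25% parasitaemia, 2.5% haematocrit) in RPMI 1640 with 10% heat-inactivated human serum, exposed to serially diluted compound for 48 h at 37°C. [3H]-hypoxanthine (0.5 μCi/well) then added for a further 24 h and counted by liquid scintillation. Inhibition is relative to 0.5% DMSO controls. IC50 by log-linear interpolation, mean (±SD) of three independent experiments, each in triplicate wells.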

[6] = tested on: HepG2; test: Cytotoxicity against human HepG2 cells after 48 hrs; format: ADME, cell-based; conditions: HepG2, 48 h
[7] = Selectivity index, ratio of IC50 for human HepG2 cells to IC50 for exo-erythrocytic form of Plasmodium berghei
[8] = tested on: Plasmodium falciparum 3D7; test: Inhibition of HDAC in Plasmodium falciparum 3D7 trophozoites assessed as histone H4 hyperacetylation level at 500 nM after 3 hrs by Western blotting analysis relative to control; summary of the method: as §1
[9] = tested on: Plasmodium berghei; test: Antimalarial activity against exo-erythrocytic form of Plasmodium berghei infected in human HepG2 cells after 48 hrs; format: functional, organism-based; conditions: HepG2, 48 h
Summary of the method: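 HepG2-A16-CD81EGFP cells seeded 20–26 h before infection and given compound 18 h before infection (0.5% final DMSO). Infected with 1×10^3 luciferase-expressing P. berghei sporozoites per well, spun 3 min at 330xg, 37°C, then incubated 48 h at 37°C in 5% CO2. Read by luminescence. IC50 by four-parameter variable-slope nonlinear regression.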

[10] = Selectivity index, ratio of IC50 for human HepG2 cells to IC50 for late stage gametocyte stage of Plasmodium falciparum NF54; format: toxicity, cell-based; conditions: read-out: Ratio IC50
[11] = tested on: Plasmodium falciparum; test: Inhibition of Plasmodium falciparum recombinant histone deacetylase1 using HDAC substrate 3 as substrate at 1 uM by fluorescence assay
Summary of the method: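 Recombinant PfHDAC1 tested at 1 μM compound in a fluorometric HDAC assay kit with Fluorogenic HDAC substrate 3. Percent inhibition vs controls, mean (±SD) of two independent assays, each in duplicate.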

[12] = Cytotoxicity against erythrocytes (unknown origin); format: cell-based; conditions: Erythrocyte
[13] = Cytotoxicity against human mammalian cells after 72 to 96 hrs by MTT assay; format: cell-based
[14] = tested on: Plasmodium falciparum; test: Antimalarial activity against Plasmodium falciparum infected in human erythrocytes after 72 hrs; format: functional, organism-based
[15] = tested on: Plasmodium berghei; test: microbe, parasite or virus in culture; format: functional, organism-based; conditions: HepG2
[16] = Selectivity index, ratio of IC50 for human mammalian cells to IC50 for Plasmodium falciparum; format: toxicity; conditions: mammalian cells (cell line not named), read-out: Ratio IC50
Summary of the method: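 Ratio of HepG2 IC50 to P. falciparum 3D7 IC50. HepG2 toxicity assay: uninfected HepG2-A16-CD81EGFP cells treated as in the liver-stage assay, with medium instead of sporozoites, for 48 h. ATP measured by luminescence vs DMSO-treated cells. IC50 by four-parameter regression.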

[17] = Selectivity index, ratio of IC50 for mouse RAW cells to IC50 for Plasmodium falciparum; format: toxicity, cell-based; conditions: read-out: Ratio IC50
[18] = tested on: RAW; test: Cytotoxicity against mouse RAW cells by MTT assay; format: cell-based

Row | IC50 [1] | inhibition [2] | inhibition [3] | IC50 [5] | inhibition [8] | IC50 [9] | inhibition [11] | Compound | selectivity ratio [4] | IC50 [6] | selectivity ratio [7] | also measured
1 | 2700 nM | – | – | – | – | – | – | COc1ccc2nc3cc(Cl)ccc3c(Nc3cc(CN4CCCC4)c(O)c(CN4CCCC4)c3)c2n1 [PYRONARIDINE] | – | – | – | –
2 | 430 nM | 73.9% | Active | 190 nM | Active | 660 nM | 75.5% | Cc1cccc(C(=O)NOCCCCCC(=O)NO)c1 | 25 | 4690 nM | 7 | selectivity ratio [10]: 11
3 | – | 78.1% | Active | – | Active | – | 93.3% | CC(/C=C/C(=O)NO)=C\[C@@H](C)C(=O)c1ccc(N(C)C)cc1 [TRICHOSTATIN] | – | – | – | IC50 [12]: 200 nM
4 | – | 50.3% | Active | 170 nM | Active | 2140 nM | 72.1% | CCCCOc1ccc(C(=O)NOCCCCCC(=O)NO)cc1 | > 294 | > 50000 nM | > 23 | –
5 | > 120000 nM | 48.3% | Active | 90 nM | Active | 1870 nM | 68.6% | CC(C)(C)c1ccc(C(=O)NOCCCCCC(=O)NO)cc1 | 139 | 12500 nM | 7 | –
6 | – | – | – | 350 nM | – | 7910 nM | – | CCCCCCOc1ccc(C(=O)NOCCCCCC(=O)NO)cc1 | > 143 | > 50000 nM | > 6 | –
7 | – | – | – | 1120 nM | – | 2540 nM | – | Cc1ccccc1C(=O)NOCCCCCC(=O)NO | 11 | 12700 nM | 5 | –
8 | – | 9.3% | Active | 150 nM | Active | 1360 nM | 62.4% | CC(C)Oc1ccc(C(=O)NOCCCCCC(=O)NO)cc1 | 65 | 9760 nM | 7 | –
9 | 5300 nM | – | – | 260 nM | – | 1790 nM | – | CCCCc1ccc(C(=O)NOCCCCCC(=O)NO)cc1 | 41 | 10800 nM | 6 | –
10 | 1000 nM | – | – | 620 nM | – | 1130 nM | – | O=C(CCCCCONC(=O)c1ccco1)NO | 13 | 8030 nM | 7 | –
11 | – | – | – | 210 nM | – | 5140 nM | – | CCCCCOc1ccc(C(=O)NOCCCCCC(=O)NO)cc1 | > 238 | > 50000 nM | > 10 | –
12 | 2000 nM | – | – | 580 nM | – | 2310 nM | – | O=C(CCCCCONC(=O)c1ccc(F)cc1)NO | 18 | 10300 nM | 4 | –
13 | – | – | – | – | – | – | – | CCCCc1nc2cc(/C=C/C(=O)NO)ccc2n1CCN(CC)CC [PRACINOSTAT] | – | – | – | IC50 [13]: > 800 nM; IC50 [14]: 80 nM; IC50 [15]: 150 nM; selectivity ratio [16]: > 4
14 | – | – | – | – | – | – | – | O=C(CCCCCCC(=O)Nc1ccccc1)NO [VORINOSTAT] | – | – | – | IC50 [12]: > 2200 nM
15 | – | – | – | – | – | – | – | Nc1cccc(-c2csc(NC(=O)CCCCCCC(=O)NO)n2)c1 | – | – | – | selectivity ratio [17]: 333; IC50 [18]: 600 nM
16 | – | – | – | 210 nM | – | 5290 nM | – | CCCOc1ccc(C(=O)NOCCCCCC(=O)NO)cc1 | 80 | 16900 nM | 3 | –
17 | – | – | – | 260 nM | – | 1900 nM | – | O=C(CCCCCONC(=O)c1ccc(C(F)(F)F)cc1)NO | 50 | 13000 nM | 7 | –
18 | – | – | – | – | – | – | – | O=C(/C=C/c1ccccc1)N[C@@H](CCCCCC(=O)NO)C(=O)Nc1cccc2cccnc12 | – | – | – | IC50 [12]: 1240 nM
19 | – | – | – | 220 nM | – | 1140 nM | – | Cc1ccc(C(=O)NOCCCCCC(=O)NO)cc1 | 55 | 12100 nM | 11 | –
20 | – | – | – | 230 nM | – | 1370 nM | – | CCOc1ccc(C(=O)NOCCCCCC(=O)NO)cc1 | 33 | 7680 nM | 6 | –
21 | – | – | – | 240 nM | – | 450 nM | – | CCCOc1cccc(C(=O)NOCCCCCC(=O)NO)c1 | 29 | 7040 nM | 16 | –
22 | – | – | – | 240 nM | – | 480 nM | – | CCCOc1ccccc1C(=O)NOCCCCCC(=O)NO | 34 | 8120 nM | 17 | –
23 | 500 nM | 89.3% | Active | 160 nM | Active | 1830 nM | 64.2% | O=C(CCCCCONC(=O)c1ccc(-c2ccccc2)cc1)NO | 64 | 10200 nM | 6 | selectivity ratio [10]: 20
24 | 250 nM | 93.3% | Active | 120 nM | Active | 310 nM | 82.6% | Cc1ccc(C(=O)NOCCCCCC(=O)NO)cc1C | 27 | 3240 nM | 10 | selectivity ratio [10]: 13
25 | > 120000 nM | – | – | 730 nM | – | 1250 nM | – | O=C(CCCCCONC(=O)c1ccccc1F)NO | 12 | 9100 nM | 7 | –

Row | Compound | IC50 [1] | inhibition [2] | inhibition [3] | IC50 [5] | inhibition [8] | IC50 [9] | inhibition [11] | selectivity ratio [4] | IC50 [6] | selectivity ratio [7] | also measured
26 | CCN(CC)CCCC(C)Nc1ccnc2cc(Cl)ccc12 (stereo not drawn) [CHLOROQUINE] | – | – | – | – | – | > 10000 nM | – | – | > 10000 nM | – | –
27 | Cc1cc(C)cc(C(=O)NOCCCCCC(=O)NO)c1 | 330 nM | 58.6% | Active | 100 nM | Active | 160 nM | 73.8% | 13 | 1260 nM | 8 | selectivity ratio [10]: 4
28 | CC(C)c1ccc(C(=O)NOCCCCCC(=O)NO)cc1 | – | 72.9% | Active | 120 nM | Active | 1340 nM | 67.2% | 73 | 8760 nM | 7 | –
29 | O=C1C(O)=C([C@H]2CC[C@H](c3ccc(Cl)cc3)CC2)C(=O)c2ccccc21 [ATOVAQUONE] | – | – | – | – | – | 0.16 nM | – | – | – | > 64100 | –
